Test [1] deals with 5-hydroxytryptamine receptor 4 (Rattus norvegicus) (UniProt Q62758). The test is described as follows: Antagonistic activity by ability to block serotonin induced relaxation (mediated by activation of 5-hydroxytryptamine 4 receptor) in carbamylcholine (10e-6 M) contracted esophagus at a concentration of 10e-6 M. It counts as functional, tissue-based. The method in brief:
(§1)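 Isolated rat esophagus precontracted with carbamylcholine (10^-6 M). Tissue was challenged with serotonin (1 µM) in the presence of the antagonist at a given concentration or of vehicle. Relaxation was recorded as % relaxation to 10^-6 M 5-HT, given as mean ± SEM with the number of determinations.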

The target is the same in test [2]. In words: Antagonistic activity by ability to block serotonin induced relaxation (mediated by activation of 5-hydroxytryptamine 4 receptor) in carbamylcholine (10e-6 M) contracted esophagus at a concentration of 10e-7 M. It counts as functional, tissue-based. Summed up:
as §1

For test [3] the target is unchanged. In words: Antagonistic activity evaluated by ability to block serotonin induced relaxation (mediated by activation of 5-hydroxytryptamine 4 receptor) in carbamylcholine (10e-6 M) contracted esophagus at a concentration of 10e-8 M. The class given is functional, tissue-based. Summed up: as §1
Test [4] shares this target. In words: Antagonistic activity evaluated by ability to block serotonin induced relaxation via 5-hydroxytryptamine 4 receptor) in carbamylcholine (10e-6 M) contracted esophagus at a concentration of 0.1 mg/kg (p.o.). It counts as functional, organism-based. The arrangement: dose 0.1 mg/kg. Summed up: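 Rats were dosed with the antagonist by oral gavage. Esophagus was removed 3 h after dosing and challenged ex vivo with serotonin. Read-out was % relaxation of the carbamylcholine-contracted tissue to 10^-6 M 5-HT, given as mean ± SEM with the number of determinations.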

Test [5] has the same target. The test is described as follows: Antagonistic activity evaluated by ability to block serotonin induced relaxation (via 5-hydroxytryptamine 4 receptor) in carbamylcholine (10e-6 M) contracted esophagus at a concentration of 3*10e-8 M. It counts as functional. Summed up:
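Isolated rat esophagus precontracted with carbamylcholine (10^-6 M), then challenged with serotonin (1 μM) in the presence of antagonist at the stated concentration or vehicle. Read-out is % relaxation to serotonin, given as mean ± SEM with the number of determinations.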

For test [6], the target named is T1, Adrenergic receptor alpha-1 (Rattus norvegicus) (UniProt P15823+P23944+P43140). In words: Affinity for the alpha-1 adrenergic receptor determined by the displacement of [3H]prazosin from rat whole brain tissue. The class given is tissue-based. In general terms: In a radioligand displacement assay an active substance lowers the binding of a labelled ligand.
In test [7] the target is T1, Adrenergic receptor alpha-1 (Rattus norvegicus). The test is described as follows: Binding affinity for Alpha-1 adrenergic receptor in rat aorta determined by block of norepinephrine induced contraction of rat aorta. It counts as tissue-based.

5-hydroxytryptamine receptor 4 (Rattus norvegicus), sequence (Q62758 whole entry): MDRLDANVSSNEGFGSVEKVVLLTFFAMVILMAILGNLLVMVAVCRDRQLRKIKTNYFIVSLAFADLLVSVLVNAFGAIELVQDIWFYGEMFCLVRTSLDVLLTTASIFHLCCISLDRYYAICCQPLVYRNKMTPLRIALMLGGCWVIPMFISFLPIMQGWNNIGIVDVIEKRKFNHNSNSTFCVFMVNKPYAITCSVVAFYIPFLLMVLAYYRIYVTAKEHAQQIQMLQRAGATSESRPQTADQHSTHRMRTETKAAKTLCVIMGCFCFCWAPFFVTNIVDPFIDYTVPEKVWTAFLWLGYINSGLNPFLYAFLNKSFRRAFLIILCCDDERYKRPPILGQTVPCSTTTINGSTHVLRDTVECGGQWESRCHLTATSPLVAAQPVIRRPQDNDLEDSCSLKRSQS

In the case of `CN1C2CCC1CC(NC(=O)c1cn(C)c3ccccc13)C2` (stereo unspecified), in test [1], the Relaxation turned out to be 47.3%.

Regarding `CC(C)n1nc(C(=O)NCCN2CCC(NC(=O)c3ccccc3)CC2)c2ccccc21`, the Relaxation in test [2] is 14.7%; in test [3] it was 34.3%; in test [1], 2%; in test [4], 50%.

Take `CCCC(=O)NC1CCN(CCNC(=O)c2nn(C(C)C)c3ccccc23)CC1`: the Relaxation was determined as 26.5% in test [2] and 51% in test [4].

As to `CCCn1c(=O)n(C(=O)NC2CC3CCC(C2)N3C)c2ccccc21` (stereo unspecified), the Relaxation was 4.3% in test [1] and 30.7% in test [5].

Usually pKi stands for the Ki on a negative log10 scale, so that one unit is a factor of ten. A lower pKi goes with a high Ki. For the compound `CC(C)n1nc(C(=O)NCCCCN2CCCCC2)c2ccccc21`, the Relaxation in test [2] amounted to 43.3%; in test [1], 3.3%; in test [4], 49%. In test [6], this compound came in with a pKi of 5.2.

By pKb is commonly meant the negative decadic logarithm of the Kb, by convention in mol/L. A lower pKb goes with a high Kb. In the case of `CC(C)n1nc(C(=O)NC2CCN(CCCc3ccccc3)CC2)c2ccccc21`, the pKb in test [7] is 5.8. Moreover, in test [1], the Relaxation worked out at 3.7%.

Take `CC(C)n1nc(C(=O)NCCN2CCC(N)CC2)c2ccccc21`: the figures for the Relaxation in test [1] and in test [4] were 36.8% and 41%, respectively.

For `CC(C)n1cc(C(=O)NC2CC3CCC(C2)N3C)c2ccccc21` (stereo unspecified), in test [1], the Relaxation is 25.3%.

`CC(C)n1nc(C(=O)NCCN2CCCC2)c2ccccc21` registered a pKi in test [6] below 4. Besides, the values for the Relaxation in test [1] and in test [4] were 4.3% and 51%, respectively.

In test [1], `CC(C)n1nc(C(=O)NC2CCN(CCCCCc3ccccc3)CC2)c2ccccc21` had a Relaxation of 43.7%.

Take `CC(C)n1c(=O)n(C(=O)NC2CCN(C)CC2)c2ccccc21`: the Relaxation was 40.8% in test [2] and 7.5% in test [1].

As to `CC(C)n1nc(C(=O)NCCN2CCC(NC(=O)C(C)(C)C)CC2)c2ccccc21`, the Relaxation was 7.8% in test [2]; 50.5% in test [3]; 3.3% in test [1]; 30% in test [4]; 35% in test [5].

As for `CC(C)n1c(=O)n(C(=O)NC2CC3CCC(C2)N3CCCOc2ccc(F)cc2)c2ccccc21` (stereo unspecified), the Relaxation came out at 29.5% in test [2] and 2.1% in test [1].

Consider `CC(C)n1nc(C(=O)NC2CCN(CCNC(=O)c3ccccc3)CC2)c2ccccc21`, for which the Relaxation was 28% in test [2] and 6% in test [1]. In test [6], this compound came in with a negative-log Ki (pKi) of 6.62. This compound gave a pKb in test [7] of 5.8.

Take `CC(C)n1nc(C(=O)NC2CC3CCC(C2)N3CCCOc2ccc(F)cc2)c2ccccc21` (stereo unspecified): the Relaxation in test [2] was found to be 22.2%; in test [1] it was 17.7%.

Take `CC(C)n1nc(C(=O)NCCN2CCN(C(=O)c3ccccc3)CC2)c2ccccc21`: the Relaxation in test [1] turned out to be 19.8%.

The compound `CCCn1nc(C(=O)NC2CC3CCC(C2)N3C)c2ccccc21` (stereo unspecified) displayed a Relaxation in test [1] of 2.5%.

Consider `CC(C)n1nc(C(=O)NCCN2CCC(NC(=O)NCc3ccccc3)CC2)c2ccccc21`, for which the values for the Relaxation in test [1] and in test [4] were 3.3% and 30%, respectively.

In the case of `CC(C)n1nc(C(=O)NCCN2CCC(NS(C)(=O)=O)CC2)c2ccccc21`, the Relaxation in test [1] was found to be 7.3%; in test [4] it was 29%.

In turn, `CCn1c(=O)n(C(=O)NC2CC3CCC(C2)N3C)c2ccccc21` (stereo unspecified) registered a Relaxation in test [5] of 37.5%.

`CCC(C)n1nc(C(=O)NC2CC3CCC(C2)N3C)c2ccccc21` (stereo unspecified) showed a Relaxation in test [5] of 46.3%.

Compound `CCn1nc(C(=O)NC2CC3CCC(C2)N3C)c2ccccc21` (stereo unspecified) registered a Relaxation in test [1] of 6.7%.

For the compound `CC(C)n1nc(C(=O)NCCN2CCC(NC(=O)Nc3ccc(F)cc3)CC2)c2ccccc21`, the Relaxation in test [2] amounted to 44.8%; in test [1] it was 6.3%; in test [4], 45.5%.

On to `CC(C)n1nc(C(=O)NCCN2CCC(NC(=O)OCc3ccccc3)CC2)c2ccccc21`, for which, in test [6], the pKi amounted to 5.9. In addition, the pKb in test [7] was below 5. Also, the Relaxation in test [1] stood at 2.8%; in test [4], 21%.

As to `CC(C)C(=O)NC1CCN(CCNC(=O)c2nn(C(C)C)c3ccccc23)CC1`, the Relaxation was found to be 9% in test [2], 34.8% in test [3] and 45% in test [4].

On to `CC(C)n1nc(C(=O)NC2CCN(CCNS(C)(=O)=O)CC2)c2ccccc21`, for which the Relaxation in test [2] turned out to be 16%; in test [1] it was 6.8%. This compound also showed a pKi in test [6] below 4. The compound also yielded a pKb in test [7] below 5.

`CCn1cc(C(=O)NC2CC3CCC(C2)N3C)c2ccccc21` (stereo unspecified) registered a Relaxation in test [1] of 44.8%.

Take `CC(C)n1nc(C(=O)NCCN2CCC(NC(=O)Nc3ccccc3)CC2)c2ccccc21`: the Relaxation in test [1] was found to be 11%; in test [4], 33.7%.

In turn, `CC(C)n1nc(C(=O)NCCN2CCCCCC2)c2ccccc21` came in with a pKi in test [6] of 5. In addition, the Relaxation was 4.8% in test [1] and 52% in test [4].

As to `CC(=O)NC1CCN(CCNC(=O)c2nn(C(C)C)c3ccccc23)CC1`, the pKi in test [6] is below 4. Moreover, the Relaxation in test [3] came out at 51.3%; in test [1] it was 6.8%; in test [4] it was 19.1%; in test [5] it was 33.5%.

In test [1], `CN1C2CCC1CC(NC(=O)c1c[nH]c3ccccc13)C2` (stereo unspecified) displayed a Relaxation of 60%.

`CCN(CC)CCNC(=O)c1nn(C(C)C)c2ccccc12` had a Relaxation in test [1] of 26.8%.

Compound `CC(C)n1nc(C(=O)NCCN2CCN(Cc3ccccc3)CC2)c2ccccc21` gave a Relaxation in test [1] of 9.1%.

The compound `CCC(C)n1c(=O)n(C(=O)NC2CC3CCC(C2)N3C)c2ccccc21` (stereo unspecified) displayed a Relaxation in test [1] of 8.8%.

Consider `CC(C)n1nc(C(=O)NC2CCN(CCc3ccccc3)CC2)c2ccccc21`, for which the pKb in test [7] stood at 7.68. Moreover, the Relaxation in test [1] stood at 1.3%.

Take `CCC(=O)NC1CCN(CCNC(=O)c2nn(C(C)C)c3ccccc23)CC1`: the figures for the Relaxation in test [2] and in test [4] were 11.3% and 36%, respectively.

As for `CN1C2CCC1CC(NC(=O)n1c(=O)n(C)c3ccccc31)C2` (stereo unspecified), in test [1], the Relaxation worked out at 7.3%.

`CC(C)n1nc(C(=O)NCCN2CCc3ccccc3C2)c2ccccc21`: the Relaxation in test [1] was determined as 20.3%; in test [4] it was 41%.

In test [1], `CC(C)n1nc(C(=O)NC2CCNCC2)c2ccccc21` came in with a Relaxation of 32%.

`CC(C)n1c(=O)n(C(=O)NC2CCN(CCCOc3ccc(F)cc3)CC2)c2ccccc21` displayed a Relaxation in test [2] of 62%.

Regarding `CC(C)n1nc(C(=O)NCCN2CCC(NC(=O)Cc3ccccc3)CC2)c2ccccc21`, the Relaxation amounted to 23.7% in test [2], 5.6% in test [1] and 39% in test [4].

In the case of `CC(C)n1nc(C(=O)NC2CCN(CCCCc3ccccc3)CC2)c2ccccc21`, the pKb in test [7] was determined as 5.6. For the same compound, in test [1], the Relaxation stood at 4%.

On to `CCC(C)n1cc(C(=O)NC2CC3CCC(C2)N3C)c2ccccc21` (stereo unspecified), for which the Relaxation in test [1] was found to be 57.8%.

Take `CC(C)n1nc(C(=O)NCCN2CCC(Cc3ccccc3)CC2)c2ccccc21`: the Relaxation in test [2] was 42%; in test [1], 16.4%; in test [4] it was 26%.

In test [1], `CCCn1cc(C(=O)NC2CC3CCC(C2)N3C)c2ccccc21` (stereo unspecified) registered a Relaxation of 34.3%.

Take `CC(C)n1nc(C(=O)NC2CCN(CCNC(=O)C34C[C@H]5C[C@@H](C3)C[C@@H](C4)C5)CC2)c2ccccc21`: the Relaxation in test [2] was found to be 38.5%; in test [1], 1%.

For `CCCCC(=O)NC1CCN(CCNC(=O)c2nn(C(C)C)c3ccccc23)CC1`, the Relaxation in test [2] worked out at 25.6%; in test [3], 51%; in test [4], 38%.

With `CC(C)n1nc(C(=O)NCCN2CCOCC2)c2ccccc21`, the Relaxation in test [2] amounted to 42.3%; in test [1] it was 19.8%.

(Values after ChEMBL document CHEMBL1131384, “Synthesis and structure-activity relationships of potent and orally active 5-HT4 receptor antagonists: indazole and benzimidazolone derivatives” (J Med Chem, 1998).)
